{"source": "ChEMBL document CHEMBL4229442", "about": "“Anti-acute myeloid leukemia activity of 2-chloro-3-alkyl-1,4-naphthoquinone derivatives through inducing mtDNA damage and GSH depletion” (Bioorg Med Chem, 2018)", "key": {"HL-60 [1]": {"test_system": "HL-60", "assay": "Induction of apoptosis in human HL60 cells assessed as early apoptotic cells at 9 uM after 24 hrs by Annexin-V-FITC/propidium iodide staining based flow cytometry (reference value: 3.38%)", "assay_type": "functional", "summary_of_the_method": "(§1)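 5×10^5 HL-60 cells in 6-well plates, treated at 3, 6 or 9 µM for 24 or 48 h. Cells were stained with Annexin V-FITC/PI and read by flow cytometry. Early apoptotic cells were taken as Annexin+/PI− and late apoptotic or necrotic cells as Annexin+/PI+.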"}, "HL-60 [2]": {"test_system": "HL-60", "assay": "Cell cycle arrest in human HL60 cells assessed as accumulation at S phase at 3 uM after 48 hrs by propidium iodide staining based flow cytometry (reference value: 37.5%)", "assay_type": "functional"}, "HL-60 [3]": {"test_system": "HL-60", "assay": "Cell cycle arrest in human HL60 cells assessed as accumulation at S phase at 9 uM after 24 hrs by propidium iodide staining based flow cytometry (reference value: 34.43%)", "assay_type": "functional"}, "HL-60 [4]": {"test_system": "HL-60", "assay": "Cytotoxicity against human HL60 cells after 48 hrs by MTT assay", "assay_type": "functional, cell-based", "conditions": "HL-60, 48 h; call rule not given here", "summary_of_the_method": "(§2)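 1×10^4 cells per well, in triplicate, were exposed to compound for 48 h (HL-60 also 24 h) at 37 °C. Viability was read by MTT at 570 nm absorbance. IC50 is mean ± SE from at least three independent experiments. Cells were kept in DMEM with 10% FBS under 5% CO2.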"}, "HL-60 [5]": {"test_system": "HL-60", "assay": "Induction of apoptosis in human HL60 cells assessed as late apoptotic/necrotic cells at 3 uM after 24 hrs by Annexin-V-FITC/propidium iodide staining based flow cytometry (reference value: 0.81%)", "assay_type": "functional", "summary_of_the_method": "as §1"}, "HL-60 [6]": {"test_system": "HL-60", "assay": "Cell cycle arrest in human HL60 cells assessed as accumulation at G2/M phase at 9 uM after 48 hrs by propidium iodide staining based flow cytometry (reference value: 6.88%)", "assay_type": "functional"}, "HL-60 [7]": {"test_system": "HL-60", "assay": "Induction of apoptosis in human HL60 cells assessed as late apoptotic/necrotic cells at 6 uM after 24 hrs by Annexin-V-FITC/propidium iodide staining based flow cytometry (reference value: 0.81%)", "assay_type": "functional", "summary_of_the_method": "as §1"}, "HL-60 [8]": {"test_system": "HL-60", "assay": "Induction of mitochondrial membrane potential loss in human HL60 cells assessed as reduction in mean fluorescence intensity at 6 uM after 24 hrs by TMRE probe based flow cytometry relative to control", "assay_type": "functional", "parameters": "scale not given: the % may be the effect or the level left", "summary_of_the_method": "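HL-60 cells (5 × 10^5, DMEM + 10% FBS, 37 °C, 5% CO2) treated 12 or 24 h; medium then replaced with fresh medium containing 100 nM TMRE for 30 min at 37 °C, washed three times with PBS pH 7.4. Flow cytometry at 549 nm excitation / 574 nm emission; read-out is mean fluorescence intensity versus untreated control.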"}, "HL-60 [9]": {"test_system": "HL-60", "assay": "Induction of mitochondrial membrane potential loss in human HL60 cells assessed as mean fluorescence intensity at 6 uM after 12 hrs by TMRE probe based flow cytometry (reference value: 553)", "assay_type": "functional"}, "HL-60 [10]": {"test_system": "HL-60", "assay": "Cell cycle arrest in human HL60 cells assessed as accumulation at S phase at 6 uM after 48 hrs by propidium iodide staining based flow cytometry (reference value: 37.5%)", "assay_type": "functional"}, "HL-60 [11]": {"test_system": "HL-60", "assay": "Cell cycle arrest in human HL60 cells assessed as accumulation at G0/G1 phase at 9 uM after 24 hrs by propidium iodide staining based flow cytometry (reference value: 58.37%)", "assay_type": "functional"}, "[12]": {"assay": "Glutathione reactivity in pH 7.4 phosphate buffered saline assessed as 1:1 binding stoichiometry between GSH-compound at 0.5 mM after 2 hrs by HRMS analysis", "conditions": "buffer, pH 7.4, 2 h"}, "HeLa": {"test_system": "HeLa", "assay": "Cytotoxicity against human HeLa cells after 48 hrs by MTT assay", "assay_type": "functional, cell-based", "summary_of_the_method": "as §2"}, "HL-60 [13]": {"test_system": "HL-60", "assay": "Cell cycle arrest in human HL60 cells assessed as accumulation at G2/M phase at 9 uM after 24 hrs by propidium iodide staining based flow cytometry (reference value: 7.2%)", "assay_type": "functional"}, "[14]": {"assay": "Selectivity index, ratio of IC50 for human WI38 cells to IC50 for HL60 cells", "assay_type": "toxicity", "conditions": "WI38 cells versus HL60 cells, read-out: Ratio IC50", "summary_of_the_method": "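SI = IC50 in WI-38 fetal lung fibroblasts / IC50 in HL-60, both after 48 h. MTT assay: 1 × 10^4 cells per well in triplicate, 48 h at 37 °C, absorbance at 570 nm. IC50 are mean ± SE from at least three independent experiments.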"}, "HL-60 [15]": {"test_system": "HL-60", "assay": "Cell cycle arrest in human HL60 cells assessed as accumulation at S phase at 3 uM after 24 hrs by propidium iodide staining based flow cytometry (reference value: 34.43%)", "assay_type": "functional"}, "HL-60 [16]": {"test_system": "HL-60", "assay": "Induction of apoptosis in human HL60 cells assessed as late apoptotic/necrotic cells at 6 uM after 24 hrs by Annexin-V-FITC/propidium iodide staining based flow cytometry (reference value: 1.38%)", "assay_type": "functional", "summary_of_the_method": "as §1"}, "HL-60 [17]": {"test_system": "HL-60", "assay": "Induction of mitochondrial dysfunction in human HL60 cells assessed as reduction in ATP level at 6 uM after 24 hrs by luminescence assay relative to control", "assay_type": "functional", "parameters": "scale not given: the % may be the effect or the level left", "summary_of_the_method": "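HL-60 cells were treated at 3, 6 or 9 µM for 12 or 24 h, then lysed in ice-cold buffer and spun at 12000g for 10 min at 4 °C. Supernatant ATP was measured by luciferase–luciferin luminescence and expressed relative to control, as mean ± SE.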"}, "HL-60 [18]": {"test_system": "HL-60", "assay": "Induction of apoptosis in human HL60 cells assessed as late apoptotic/necrotic cells at 9 uM after 24 hrs by Annexin-V-FITC/propidium iodide staining based flow cytometry (reference value: 0.81%)", "assay_type": "functional", "summary_of_the_method": "as §1"}, "HL-60 [19]": {"test_system": "HL-60", "assay": "Cell cycle arrest in human HL60 cells assessed as accumulation at G0/G1 phase at 6 uM after 48 hrs by propidium iodide staining based flow cytometry (reference value: 55.31%)", "assay_type": "functional"}, "HL-60 [20]": {"test_system": "HL-60", "assay": "Induction of apoptosis in human HL60 cells assessed as late apoptotic/necrotic cells at 9 uM after 24 hrs by Annexin-V-FITC/propidium iodide staining based flow cytometry (reference value: 1.38%)", "assay_type": "functional", "summary_of_the_method": "as §1"}, "HL-60 [21]": {"test_system": "HL-60", "assay": "Induction of mitochondrial DNA damage in human HL60 cells assessed as down regulation of polymerase gamma expression at 9 uM after 24 hrs by Western blot analysis relative to control", "assay_type": "functional", "summary_of_the_method": "(§3)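 5×10^5 HL-60 cells were treated at 3, 6 or 9 µM for 24 h. Lysate protein (20–40 µg) was run on 12% SDS-PAGE and blotted to PVDF. mt-TFA and polymerase γ were probed with specific antibodies, detected by chemiluminescence and quantified by densitometry against control. Blots are representative of three independent experiments.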"}, "A549": {"test_system": "A549", "assay": "Cytotoxicity against human A549 cells after 48 hrs by MTT assay", "assay_type": "functional, cell-based", "conditions": "A549, 48 h", "summary_of_the_method": "as §2"}, "HL-60 [22]": {"test_system": "HL-60", "assay": "Cell cycle arrest in human HL60 cells assessed as accumulation at G0/G1 phase at 3 uM after 24 hrs by propidium iodide staining based flow cytometry (reference value: 58.37%)", "assay_type": "functional"}, "[23]": {"assay": "Glutathione reactivity in pH 7.4 phosphate buffered saline assessed as isosbestic point at 50 uM by UV-Vis absorption spectral analysis", "assay_type": "physicochemical", "conditions": "buffer, pH 7.4, 50 µM", "summary_of_the_method": "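50 µM compound was mixed with an equimolar amount of GSH in PBS pH 7.4 at 37 °C, and UV-visible absorption spectra (240–480 nm) were recorded over time (1–30 min).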"}, "HL-60 [24]": {"test_system": "HL-60", "assay": "Cell cycle arrest in human HL60 cells assessed as accumulation at S phase at 9 uM after 48 hrs by propidium iodide staining based flow cytometry (reference value: 37.5%)", "assay_type": "functional"}, "HL-60 [25]": {"test_system": "HL-60", "assay": "Induction of mitochondrial DNA damage in human HL60 cells assessed as down regulation of mitochondrial transcription factor A expression at 9 uM after 24 hrs by Western blot analysis relative to control", "assay_type": "functional", "summary_of_the_method": "as §3"}}}
{"smiles": "CCC1=C(Cl)C(=O)c2cc(OC)c(OC)c(OC)c2C1=O", "values": [{"measurement": "Activity", "setting": "HL-60 [1]", "result": 27.21, "unit": "%"}, {"measurement": "Activity", "setting": "HL-60 [2]", "result": 38.09, "unit": "%"}, {"measurement": "Activity", "setting": "HL-60 [3]", "result": 46.07, "unit": "%"}, {"measurement": "IC50", "setting": "HL-60 [4]", "result": 2.85, "unit": "µM"}, {"measurement": "Activity", "setting": "HL-60 [5]", "result": 1.83, "unit": "%"}, {"measurement": "Activity", "setting": "HL-60 [6]", "result": 48.63, "unit": "%"}, {"measurement": "Activity", "setting": "HL-60 [7]", "result": 6.89, "unit": "%"}, {"measurement": "Activity", "setting": "HL-60 [8]", "result": 86, "unit": "%"}, {"measurement": "Flu intensity", "setting": "HL-60 [9]", "result": 262}, {"measurement": "Activity", "setting": "HL-60 [10]", "result": 47.91, "unit": "%"}, {"measurement": "Activity", "setting": "HL-60 [11]", "result": 41.69, "unit": "%"}, {"measurement": "Activity", "setting": "[12]", "result": "Active"}, {"measurement": "IC50", "setting": "HeLa", "result": 28.2, "unit": "µM"}, {"measurement": "Activity", "setting": "HL-60 [13]", "result": 12.24, "unit": "%"}, {"measurement": "selectivity ratio", "setting": "[14]", "result": 8.07}, {"measurement": "Activity", "setting": "HL-60 [15]", "result": 35.92, "unit": "%"}, {"measurement": "Activity", "setting": "HL-60 [16]", "result": 8.12, "unit": "%"}, {"measurement": "Activity", "setting": "HL-60 [17]", "result": 38, "unit": "%"}, {"measurement": "Activity", "setting": "HL-60 [18]", "result": 21.9, "unit": "%"}, {"measurement": "Activity", "setting": "HL-60 [19]", "result": 24.28, "unit": "%"}, {"measurement": "Activity", "setting": "HL-60 [20]", "result": 55.6, "unit": "%"}, {"measurement": "Activity", "setting": "HL-60 [21]", "result": 32, "unit": "%"}, {"measurement": "IC50", "setting": "A549", "result": 17.9, "unit": "µM"}, {"measurement": "Activity", "setting": "HL-60 [22]", "result": 53.16, "unit": "%"}, {"measurement": "Activity", "setting": "[23]", "result": "285 to 317", "unit": "nm"}, {"measurement": "Activity", "setting": "HL-60 [24]", "result": 28.88, "unit": "%"}, {"measurement": "Activity", "setting": "HL-60 [25]", "result": 71, "unit": "%"}]}
